Experimental data of several laboratories.
Lines come from different studies, so protocols differ.
Cell line: A549

Compound	assay	conditions	IC50 [µM]
COc1nc(OCc2cccc(-c3ccccc3)c2C)ccc1CNCCNC(C)=O	cell growth or viability, MTT	–	4.6
COc1ccnc(COc2ccc(NC(=O)Nc3cc(F)cc(F)c3)cc2)c1OC	cell growth or viability, MTT	72 h	17.3
CCNC(=S)NC(=O)c1ccc2ccccc2c1	cell growth or viability	48 h	5.01
CCC(=O)Nc1cc(Nc2nc(N3CCc4sccc4C3)c3cccnc3n2)c(OC)cc1N1CCSCC1	cell growth or viability, MTT	–	7.91
COc1ccc(/C=C/C(=O)C(=Cc2ccc(F)cc2)C(=O)/C=C/c2ccc(OC)c(OC)c2)cc1OC	colony formation	9 days	< 0.2
O=C1Nc2ccc(Cl)cc2/C1=N/NC(=O)c1cc2ccccc2[nH]1	cell growth or viability	–	19.7
COc1cccc(Oc2ccccc2NC(=O)CNC(=O)c2c(C)cc(C)cc2C)c1	cell growth or viability	–	4.7
O=C1NC(=NCc2cccs2)S/C1=C\c1ccc2ncccc2c1	cell growth or viability	–	> 10
C=CC(=O)Nc1cc(Nc2nc(N3CCc4sccc4C3)c3cccnc3n2)c(OC)cc1N1CCN(C(C)=O)CC1	cell growth or viability, MTT	–	> 50
CC(=O)OCCOC(=O)[C@]1(C)CC[C@]2(C)CC[C@]3(C)C4=CC=C5C(=CC(=O)C(O)=C5C)[C@]4(C)CC[C@@]3(C)[C@@H]2C1	cell growth or viability, MTT	48 h	3.19
COc1ccccc1NCC(O)COc1cccc2[nH]c3ccccc3c12 (stereo not shown)	cell growth or viability, CCK-8	72 h	86.8
CN(C)CCCn1cccc1/C=N/NC(=O)Nc1cc2c(Nc3ccc(F)c(Cl)c3)ncnc2cc1O[C@H]1CCOC1	cell growth or viability, MTT	72 h	6.17
NS(=O)(=O)OC[C@@H]1C[C@@H](n2ccc3c(N[C@H]4CCc5ccccc54)ncnc32)C[C@@H]1O	cell growth or viability, CCK-8	72 h	0.8
O=C(Nc1nnc(-c2cc3ccccc3[nH]2)s1)c1cc2c([nH]c3ccccc32)c(-c2ccccc2)n1	cell growth or viability, MTT	72 h	3
CC(=O)O[C@H]1C(=O)[C@@]2(C)[C@H]([C@H](OC(=O)c3ccccc3)[C@]3(O)C[C@H](OC(=O)[C@H](O)[C@@H](NC(=O)c4ccccc4)c4ccccc4)C(C)=C1C3(C)C)[C@]1(OC(C)=O)CO[C@@H]1C[C@@H]2O	cell growth or viability, CCK-8	72 h	0.0206
CCN(CC)CCn1cccc1/C=N/NC(=O)Nc1cc2c(Nc3ccc(F)c(Cl)c3)ncnc2cc1OC	cell growth or viability, MTT	72 h	0.43
COc1cccc2c1C(=O)c1c(O)c3c(c(O)c1C2=O)C[C@@](O)(C(=O)CO)C[C@@H]3O[C@H]1C[C@H](N)[C@H](O)[C@H](C)O1	cell growth or viability	48 h	0.56
C#Cc1cccc(Nc2ncnc3cc(OCCOC)c(OCCOC)cc23)c1	cell growth or viability, MTT	–	19.4
O=C(N/N=C/c1cccn1CCN1CCOCC1)Nc1cc2c(Nc3ccc(F)c(Cl)c3)ncnc2cc1O[C@H]1CCOC1	cell growth or viability, MTT	72 h	1.32
CS(=O)(=O)c1ccc(-n2cc(/C=N/N=c3\[nH]c(-c4ccc(Br)cc4)cs3)c(-c3ccc(Br)cc3)n2)cc1	cell growth or viability, MTT	48 h	9.41
Nc1ccc(Cl)c[n+]1[Pt-2]([Cl])([Cl])[n+]1cc(Cl)ccc1N	cell growth or viability, MTT	24 h	8.6
CCCCNC(=O)NNC(=O)c1cccc(Nc2nccc(-c3ccncc3)n2)c1	cell growth or viability, MTT	24 h	30.6
